Experimental data from article PMC7744997 (Clinical Infectious Diseases: An Official Publication of …, 2020).

Experiment: Laboratory safety in RSV-infected infants
Assay type: in vivo, human
Outline: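 Clinical laboratory tests were run in RSV-infected infants (>1 to ≤24 months) given oral drug or placebo once daily for 7 days. Abnormalities were graded with the DMID Pediatric Toxicity Tables (November 2007 version). Patients were followed for 28 days after randomisation.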

## CS(=O)(=O)CCCn1c(Cn2c(=O)n(CC(F)(F)F)c3ccncc32)cc2cc(Cl)ccc21 [JNJ-53718678]
All cohorts, n=37
  Hemoglobin Grade 1 (treatment-emergent worst toxicity grade): 2 (5) no. (%)
  Hemoglobin Grade 2 (treatment-emergent worst toxicity grade): 1 (3) no. (%)
  Hyperkalemia Grade 1 (treatment-emergent worst toxicity grade): 10 (27) no. (%)
  Hyperkalemia Grade 2 (treatment-emergent worst toxicity grade): 2 (5) no. (%)
  Hypoglycemia Grade 1 (treatment-emergent worst toxicity grade): 3 (8) no. (%)
  Hyponatremia Grade 2 (treatment-emergent worst toxicity grade): 3 (8) no. (%)
All, n=26
  Eosinophils/leukocytes: Above (treatment-emergent nongraded abnormality): 7 (27) no. (%)
  Eosinophils/leukocytes: Below (treatment-emergent nongraded abnormality): 1 (4) no. (%)
  Lymphocytes/leukocytes: Above (treatment-emergent nongraded abnormality): 6 (23) no. (%)
  Lymphocytes/leukocytes: Below (treatment-emergent nongraded abnormality): 1 (4) no. (%)
  Monocytes/leukocytes: Above (treatment-emergent nongraded abnormality): 5 (19) no. (%)
  Monocytes/leukocytes: Below (treatment-emergent nongraded abnormality): 3 (12) no. (%)
  Neutrophils/leukocytes: Above (treatment-emergent nongraded abnormality): 1 (4) no. (%)
  Neutrophils/leukocytes: Below (treatment-emergent nongraded abnormality): 6 (23) no. (%)
All, n=33
  Urea: Above (treatment-emergent nongraded abnormality): 1 (3) no. (%)
  Urea: Below (treatment-emergent nongraded abnormality): 5 (15) no. (%)
All, n=35
  Bicarbonate: Above (treatment-emergent nongraded abnormality): 3 (9) no. (%)
  Bicarbonate: Below (treatment-emergent nongraded abnormality): 6 (17) no. (%)
  Eosinophils: Above (treatment-emergent nongraded abnormality): 7 (20) no. (%)
  Eosinophils: Below (treatment-emergent nongraded abnormality): 0 no. (%)
All, n=36
  Lymphocytes: Above (treatment-emergent nongraded abnormality): 6 (17) no. (%)
  Lymphocytes: Below (treatment-emergent nongraded abnormality): 0 no. (%)
All, n=37
  Alkaline phosphatase: Above (treatment-emergent nongraded abnormality): 2 (5) no. (%)
  Alkaline phosphatase: Below (treatment-emergent nongraded abnormality): 3 (8) no. (%)
  Chloride: Above (treatment-emergent nongraded abnormality): 5 (14) no. (%)
  Chloride: Below (treatment-emergent nongraded abnormality): 1 (3) no. (%)
  Erythrocytes: Above (treatment-emergent nongraded abnormality): 4 (11) no. (%)
  Erythrocytes: Below (treatment-emergent nongraded abnormality): 3 (8) no. (%)
  Leukocytes: Above (treatment-emergent nongraded abnormality): 6 (16) no. (%)
High (cohorts 1d,2c,3c), n=4
  Eosinophils/leukocytes: Above (treatment-emergent nongraded abnormality): 1 (25) no. (%)
  Eosinophils/leukocytes: Below (treatment-emergent nongraded abnormality): 0 no. (%)
  Lymphocytes/leukocytes: Above (treatment-emergent nongraded abnormality): 1 (25) no. (%)
  Lymphocytes/leukocytes: Below (treatment-emergent nongraded abnormality): 0 no. (%)
  Monocytes/leukocytes: Above (treatment-emergent nongraded abnormality): 0 no. (%)
  Monocytes/leukocytes: Below (treatment-emergent nongraded abnormality): 0 no. (%)
  Neutrophils/leukocytes: Above (treatment-emergent nongraded abnormality): 0 no. (%)
  Neutrophils/leukocytes: Below (treatment-emergent nongraded abnormality): 0 no. (%)
High (cohorts 1d,2c,3c), n=8
  Bicarbonate: Above (treatment-emergent nongraded abnormality): 0 no. (%)
  Bicarbonate: Below (treatment-emergent nongraded abnormality): 3 (38) no. (%)
  Eosinophils: Above (treatment-emergent nongraded abnormality): 0 no. (%)
  Eosinophils: Below (treatment-emergent nongraded abnormality): 0 no. (%)
High (cohorts 1d,2c,3c), n=9
  Alkaline phosphatase: Above (treatment-emergent nongraded abnormality): 0 no. (%)
  Alkaline phosphatase: Below (treatment-emergent nongraded abnormality): 0 no. (%)
  Chloride: Above (treatment-emergent nongraded abnormality): 0 no. (%)
  Chloride: Below (treatment-emergent nongraded abnormality): 0 no. (%)
  Erythrocytes: Above (treatment-emergent nongraded abnormality): 0 no. (%)
  Erythrocytes: Below (treatment-emergent nongraded abnormality): 1 (11) no. (%)
  Hemoglobin Grade 1 (treatment-emergent worst toxicity grade): 0 no. (%)
  Hemoglobin Grade 2 (treatment-emergent worst toxicity grade): 0 no. (%)
  Hyperkalemia Grade 1 (treatment-emergent worst toxicity grade): 1 (11) no. (%)
  Hyperkalemia Grade 2 (treatment-emergent worst toxicity grade): 1 (11) no. (%)
  Hypoglycemia Grade 1 (treatment-emergent worst toxicity grade): 3 (33) no. (%)
  Hyponatremia Grade 2 (treatment-emergent worst toxicity grade): 1 (11) no. (%)
  Leukocytes: Above (treatment-emergent nongraded abnormality): 3 (33) no. (%)
  Lymphocytes: Above (treatment-emergent nongraded abnormality): 1 (11) no. (%)
  Lymphocytes: Below (treatment-emergent nongraded abnormality): 0 no. (%)
  Urea: Above (treatment-emergent nongraded abnormality): 0 no. (%)
  Urea: Below (treatment-emergent nongraded abnormality): 0 no. (%)
Low (cohorts 1a,2a,3a), n=9
  Eosinophils/leukocytes: Above (treatment-emergent nongraded abnormality): 2 (22) no. (%)
  Eosinophils/leukocytes: Below (treatment-emergent nongraded abnormality): 0 no. (%)
  Lymphocytes/leukocytes: Above (treatment-emergent nongraded abnormality): 2 (22) no. (%)
  Lymphocytes/leukocytes: Below (treatment-emergent nongraded abnormality): 0 no. (%)
  Monocytes/leukocytes: Above (treatment-emergent nongraded abnormality): 2 (22) no. (%)
  Monocytes/leukocytes: Below (treatment-emergent nongraded abnormality): 2 (22) no. (%)
  Neutrophils/leukocytes: Above (treatment-emergent nongraded abnormality): 0 no. (%)
  Neutrophils/leukocytes: Below (treatment-emergent nongraded abnormality): 3 (33) no. (%)
  Urea: Above (treatment-emergent nongraded abnormality): 1 (11) no. (%)
  Urea: Below (treatment-emergent nongraded abnormality): 1 (11) no. (%)
Low (cohorts 1a,2a,3a), n=11
  Bicarbonate: Above (treatment-emergent nongraded abnormality): 1 (9) no. (%)
  Bicarbonate: Below (treatment-emergent nongraded abnormality): 0 no. (%)
Low (cohorts 1a,2a,3a), n=12
  Alkaline phosphatase: Above (treatment-emergent nongraded abnormality): 1 (8) no. (%)
  Alkaline phosphatase: Below (treatment-emergent nongraded abnormality): 0 no. (%)
  Chloride: Above (treatment-emergent nongraded abnormality): 1 (8) no. (%)
